Data published in ChEMBL document CHEMBL1151190, “Acetylated flavonoid glycosides potentiating NGF action from Scoparia dulcis” (2004).
Active and inactive are the calls of the source. The rule behind the calls is not given here.

Legend:
PC-12 [1] = assay: Induction of neurite growth in rat PC12D cells at 30 umol after 48 hrs; type: functional, cell-based
Outline: (§1)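 No NGF was added. PC12D cells were detached with EGTA/PBS and plated on poly-L-lysine. After 24 h they went into medium with 1% fetal calf serum and 2% horse serum plus compound (DMSO stocks 50 mmol). Cells were fixed after 48 h in 2% glutaraldehyde. The percentage with processes ≥ cell-body diameter was scored by phase-contrast microscopy: 3 fields/well, 6 wells/sample.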

PC-12 [2] = assay: Increase of nerve growth factor-stimulated neurite growth in rat PC12D cells at 100 umol after 48 hrs; type: functional
Outline: (§2)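 PC12D cells detached with 1 mmol EGTA in PBS for 30 min, seeded at 2 × 10^4 cells/well on poly-L-lysine. After 24 h, switched to medium with 1% fetal calf serum, 2% horse serum, NGF 2 ng/mL plus compound at 10, 30 or 100 µmol (DMSO stocks 50 mmol). Fixed after 48 h with 2% glutaraldehyde, 37 °C, 1 h.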

PC-12 [3] = assay: Induction of neurite growth in rat PC12D cells at 100 umol after 48 hrs; type: functional, cell-based; outline: as §1
PC-12 [4] = assay: Induction of neurite growth in rat PC12D cells at 10 umol after 48 hrs; type: functional, cell-based; outline: as §1
PC-12 [5] = assay: Increase of nerve growth factor-stimulated neurite growth in rat PC12D cells at 10 to 100 umol after 48 hrs; type: functional, cell-based; outline: as §2

CC(=O)O[C@@H]1[C@@H](O)[C@H](C)O[C@@H](OC[C@H]2O[C@@H](Oc3cc(O)c4c(=O)cc(-c5ccc(O)cc5)oc4c3)[C@H](O)[C@@H](O)[C@@H]2O)[C@@H]1OC(C)=O was tested, and the Activity (PC-12 [1]) was “inactive”, the Activity (PC-12 [2]) was 14.9% and the Activity (PC-12 [3]) was “inactive”. For the same compound, the Activity (PC-12 [4]) was “inactive”.

For C=CCc1ccc(O[C@@H]2O[C@H](CO)[C@@H](O)[C@H](O)[C@H]2O)c(OC)c1, the Activity (PC-12 [5]) was “inactive”.

CC(=O)O[C@@H]1[C@@H](O)[C@H](C)O[C@@H](OC[C@H]2O[C@@H](Oc3cc4oc(-c5ccc(O)cc5)cc(=O)c4c(O)c3O)[C@H](O)[C@@H](O)[C@@H]2O)[C@@H]1OC(C)=O was tested, and the Activity (PC-12 [5]) was “inactive”.

With CC(=O)O[C@@H]1[C@@H](O)[C@H](C)O[C@@H](OC[C@H]2O[C@@H](Oc3cc(O)c4c(=O)cc(-c5ccc(O)cc5)oc4c3)[C@H](O)[C@@H](O)[C@@H]2O)[C@@H]1O the Activity (PC-12 [1]) was “inactive”, the Activity (PC-12 [2]) was 16.1% and the Activity (PC-12 [3]) was “inactive”. The Activity (PC-12 [4]) was “inactive”.
